KCNK9 inh: human KCNK9 channel inhibition. 1.2% of 310,000 active. HEK293 KCNK9, FluxOR thallium flux fluorescence; active compounds read low. B-score at 10 µM. Q9NPC2. AID 488922;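 active = ratio B-score over 3 SD below the library mean, with starting fluorescence within 5 SD of its mean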;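 also: negative B-score means less thallium flux so channel inhibition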
Kir21 inh: inhibitors of mouse Kir2.1 inward-rectifier potassium channel. 0.85% of 310,000 active. P35561. B-score at 10 µM. HEK293-Kir2.1, FluxOR thallium flux fluorescence; active compounds read low;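 active = fluorescence ratio B-score at or below minus 3 SD of library scores, with starting-brightness B-score within 2 SD, cut at about -4.2 in these data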;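 also: channel flux triggered by added potassium and thallium sulfate stimulus; B-score of peak minus minimum fluorescence over baseline after thallium stimulus; more negative B-score means stronger Kir2.1 block with less thallium influx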
hERG rescue: shields human hERG channel from block by proarrhythmic agents; Q12809; CHO-hERG, FluxOR thallium flux, dofetilide IC70 present; activation (rescue from dofetilide block), less the hit threshold, % at 10 µM; 0.51% of 310,000 active; AID 1511;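 active = activation above the mean of controls blocked by dofetilide plus 5 SD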;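 also: thallium influx through hERG after potassium depolarization seen as dye fluorescence rise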
KCNK3 inh: human KCNK3 channel inhibition, primary screen. B-score at 10 µM. O14649. 0.84% of 340,000 active. CHO-KCNK3 thallium flux, FluxOR fluorescence; active compounds read low;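 active = B-score under library mean minus 4 SD, starting fluorescence ratio at most library mean plus 5 SD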;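 also: more negative B-score means stronger inhibition of thallium flux through KCNK3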
Target sequence (O14649 whole entry, looked up): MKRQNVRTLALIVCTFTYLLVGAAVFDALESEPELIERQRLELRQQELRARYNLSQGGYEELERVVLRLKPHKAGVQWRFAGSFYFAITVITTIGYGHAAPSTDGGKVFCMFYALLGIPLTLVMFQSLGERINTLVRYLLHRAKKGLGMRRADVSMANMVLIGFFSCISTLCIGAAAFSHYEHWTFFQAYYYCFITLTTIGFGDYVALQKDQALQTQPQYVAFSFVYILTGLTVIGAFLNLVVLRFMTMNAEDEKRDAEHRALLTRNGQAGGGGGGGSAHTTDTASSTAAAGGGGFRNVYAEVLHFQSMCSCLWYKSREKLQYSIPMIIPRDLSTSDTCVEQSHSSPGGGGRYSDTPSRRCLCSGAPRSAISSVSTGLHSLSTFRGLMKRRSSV
KCNQ1 inh: inhibitors of human KCNQ1 potassium channel; CHO-K1 KCNQ1, FluxOR thallium flux fluorescence; active compounds read high; B-score at 10 µM; 1.3% of 310,000 active; AID 2642;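 active = compounds whose thallium flux B-score, printed positive for inhibition, exceeds three library SD while starting fluorescence stays within three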;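 also: channel opened by potassium depolarization with thallium stimulus after 20 min compound exposure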
KCNQ1 pot: potentiators or activators of human KCNQ1 potassium channel; P51787; CHO-K1 KCNQ1, thallium flux FluxOR fluorescence; active compounds read high; B-score at 10 µM; 0.35% of 310,000 active;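 active = fluorescence ratio B-score, a plate-corrected score, at least three library SD, with initial intensity B-score within 5 SD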
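Schedule – 37 °C overnight plating, 90-min dark dye load, 20-min compound pretreatment · System – stable KCNQ1 CHO-K1 line · Probe or stimulus – thallium- and potassium-containing depolarizing buffer · Measured by – kinetic FluxOR fluorescence, 10 s baseline plus 110 s post-stimulus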
An asterisk follows results filed as active; i = inactive; / = not tested or not shown. Only some compounds are listed: those with a hit (about 3.8% of all), similar ones and a draw of the others.

SMILES	KCNK9 inh	Kir21 inh	hERG rescue	KCNK3 inh	KCNQ1 inh	KCNQ1 pot
NS(=O)(=O)c1ccc(CCNC(=O)C2CCCCN2S(=O)(=O)c2ccccc2)cc1 (stereo unspecified)	i	-0.34	-11	i	i	i
Oc1c(Cl)cc(Cl)cc1C=Nc1ccc(Br)cc1	i	0.72	5.0*	i	i	i
Cc1cccc(C(=O)C2CCN(S(=O)(=O)c3cccc(C(=O)O)c3)CC2)c1	i	0.47	-9	i	i	i
COc1ccc(C)cc1NS(=O)(=O)c1ccc2c(c1)N(C)CCO2	i	-5.6*	1	i	i	i
Cc1sc(-c2ccccn2)nc1OC(=O)c1cccc(Cl)c1Cl	i	0.09	5.8*	i	i	i
CC(C)(C)C1CCC(=O)N(CCOc2ccccc2)CC1 (stereo unspecified)	i	-5.6*	-13	i	i	i
CCOc1ccc(-n2c(SCC(N)=O)nc3sc4c(c3c2=O)CCN(C)C4)cc1	i	0.58	-10	i	i	i
C(=N\Nc1nc(-c2ccccc2)cs1)/c1ccncc1	i	-0.89	-17	i	i	i
CCOC(=O)c1cnc2ccc(C(=O)OC)cc2c1Nc1ccc2c(c1)OCCO2	i	0.03	-8	i	i	i
O=C1C=CC(=O)c2c(O)c(N3CCN(CCOCCO)CC3)c(Br)c(O)c21	/	/	/	-11*	/	/
CCOC(=O)c1c(NC(=O)CSc2nnc(-c3ccc(C)cc3)o2)sc(C(C)=O)c1C	/	/	/	-10*	/	/
CCCCC1(CO)C(=O)N(c2ccccc2)N(c2ccccc2)C1=O	i	0.82	-5	i	i	i
CC(C)(C)[C@H]1CCC(=O)N([C@H](CSc2ccccc2)Cc2ccccc2)CC1	-6.8*	-1.4	-9	i	i	i
CCN1CCCC1CNC(=O)c1ccc(CS(=O)(=O)c2ccccc2C)o1 (stereo unspecified)	i	-0.98	-5	i	i	i
COc1ccc(C(=O)N2CCCN(C)CC2)cc1S(=O)(=O)N1CCCc2ccccc21	i	0.12	-12	i	i	i
Cc1ccc(NC(=O)N2CCCN(Cc3ccc(F)cc3)C2)cc1C	i	-5.4*	-14	i	i	i
Clc1ccc(Cc2ccccc2)nn1	i	0.17	5.3*	i	i	i
COc1cc(Cl)ccc1OCc1cc(C(=O)N2CCCCCC2)no1	i	-0.36	-10	i	i	i
COc1ccccc1/C=C/C=C1\Oc2c(ccc(O)c2CN2CCN(CCO)CC2)C1=O	-6.8*	-9.4	-21	i	6*	i
CCc1nc2c(c(=O)c3ccccc3n2C)c(=O)n1CCc1ccc(OC)cc1	-12*	0.48	-15	/	7*	i
Cc1noc(C)c1COc1ccccc1C(=O)NNC(=O)c1ccccc1F	/	/	/	i	/	/
CC1=Nc2ccccc2N=C(NC(=O)c2ccccc2)C1c1ccc(Cl)cc1 (stereo unspecified)	i	0.41	-3	i	12*	i
COc1cc2c(cc1OC)CN(C(=O)c1sccc1C)CC2	i	-1.6	8.7*	i	i	i
CCOc1ccc(C(=O)CC(C(=O)O)N2CCN(Cc3ccccc3)CC2)cc1 (stereo unspecified)	/	/	/	i	/	/
COC(=O)C1=C(C)NC(C)=C(C(=O)O[C@@H]2CCCN(Cc3ccccc3)C2)[C@@H]1c1cccc([N+](=O)[O-])c1	i	0.63	-15	i	7*	i
SMILES	KCNK9 inh	Kir21 inh	hERG rescue	KCNK3 inh	KCNQ1 inh	KCNQ1 pot
CCOc1c(O)ccc(/C=C2\SC(=S)NC2=O)c1[N+](=O)[O-]	i	1.1	-11	i	i	i
N#CC(C#N)=C1C=CC=CN1/C(=C\c1ccco1)C(=O)c1ccc(Br)cc1	/	/	/	i	/	/
CN(CC(=O)NCc1ccccc1)Cc1cccc(F)c1	i	1.6	-5	i	i	i
S=c1[nH]c(-c2ccc(Cl)cc2)cs1	i	0.01	87*	i	i	17*
N#CCCn1cc(C(=O)Nc2ccccc2Br)c(-c2cccs2)n1	-7.3*	-0.49	-10	i	i	i
CN1C(=O)C2C3c4ccccc4C(c4ccccc43)[C@@H]2C1=O (stereo partly specified)	i	-0.18	-6	i	i	i
CCc1nc(SCC(=O)Nc2ccc(F)cc2F)c2c(=O)n(C)c(=O)n(C)c2n1	i	-0.96	-5	i	i	i
CC(=O)Nc1ccc(NC(=O)c2c(C)nn(Cc3ccccc3Cl)c2C)cc1	i	0.68	-6	i	i	i
Cc1nnc(SCC(=O)Nc2ncc(S(=O)(=O)c3ccc([N+](=O)[O-])cc3)s2)s1	i	0.39	-5	i	i	i
COc1ccccc1NS(=O)(=O)c1cc(Cl)ccc1OC	i	-4.8*	-12	i	i	i
Cc1ccc(CNC(=O)C2CCCN(S(=O)(=O)N3CCC(C)CC3)C2)cc1 (stereo unspecified)	i	-0.24	-9	i	i	i
C=CCNC(=O)CN(CCc1ccccc1)S(=O)(=O)c1ccccc1	i	-0.37	-11	i	i	i
Cc1ccc(NC(=O)c2oc3ccccc3c2COC(C)C)cc1S(=O)(=O)N1CCOCC1	/	/	/	-9.4*	/	/
FC(F)(F)c1ccc(Cl)c(N/N=C/c2ccc(N3CCOCC3)s2)c1	-6.9*	0.73	-1	i	i	i
Cc1cc(C)n(C(=O)/C(C#N)=N/Nc2cc(Cl)cc(Cl)c2)n1	i	-1.6	-20	i	8*	i
Cc1ccc(OCC(=O)Nc2oc(-c3ccccc3)c(-c3ccccc3)c2C#N)cc1	i	0.36	-4	i	6*	i
CCNC(=O)C/C(C)=N/NC(=O)C(=O)Nc1ccc(CC)cc1	i	-0.4	4.7*	i	i	i
CCNC(=S)Nc1scc(-c2ccccc2)c1C(=O)OCC	i	0.29	6.0*	i	i	23*
COC(=O)c1ccc(C(=O)NC(=S)Nc2nc3c(s2)CCCC3)cc1	i	-0.02	2	i	i	23*
CCOC(=O)c1ccc(NC(=S)NC(=O)COc2ccccc2)cc1	i	1.1	7.6*	i	i	i
c1csc(CCNc2ncnc3sc4c(c23)CCC4)c1	i	0.77	-18	-8.7*	i	i
CC(C)(C)CC(=O)OCC(=O)Nc1cc(C(C)(C)C)nn1-c1ccccc1	i	-2.6	-10	i	i	i

Screens deposited in PubChem BioAssay by Johns Hopkins Ion Channel Center.
